Only some compounds are listed: those with a hit (about 3.8% of all), similar ones and a draw of the others.
hERG rescue – shields human hERG channel from block by proarrhythmic agents; Q12809; CHO-hERG, FluxOR thallium flux, dofetilide IC70 present; activation (rescue from dofetilide block), less the hit threshold, % at 10 µM; actives 0.51% (n = 310,000);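 active means activation above the mean of controls blocked by dofetilide plus 5 SD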;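 further: thallium influx through hERG after potassium depolarization seen as dye fluorescence rise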
Target sequence (Q12809 whole entry, looked up): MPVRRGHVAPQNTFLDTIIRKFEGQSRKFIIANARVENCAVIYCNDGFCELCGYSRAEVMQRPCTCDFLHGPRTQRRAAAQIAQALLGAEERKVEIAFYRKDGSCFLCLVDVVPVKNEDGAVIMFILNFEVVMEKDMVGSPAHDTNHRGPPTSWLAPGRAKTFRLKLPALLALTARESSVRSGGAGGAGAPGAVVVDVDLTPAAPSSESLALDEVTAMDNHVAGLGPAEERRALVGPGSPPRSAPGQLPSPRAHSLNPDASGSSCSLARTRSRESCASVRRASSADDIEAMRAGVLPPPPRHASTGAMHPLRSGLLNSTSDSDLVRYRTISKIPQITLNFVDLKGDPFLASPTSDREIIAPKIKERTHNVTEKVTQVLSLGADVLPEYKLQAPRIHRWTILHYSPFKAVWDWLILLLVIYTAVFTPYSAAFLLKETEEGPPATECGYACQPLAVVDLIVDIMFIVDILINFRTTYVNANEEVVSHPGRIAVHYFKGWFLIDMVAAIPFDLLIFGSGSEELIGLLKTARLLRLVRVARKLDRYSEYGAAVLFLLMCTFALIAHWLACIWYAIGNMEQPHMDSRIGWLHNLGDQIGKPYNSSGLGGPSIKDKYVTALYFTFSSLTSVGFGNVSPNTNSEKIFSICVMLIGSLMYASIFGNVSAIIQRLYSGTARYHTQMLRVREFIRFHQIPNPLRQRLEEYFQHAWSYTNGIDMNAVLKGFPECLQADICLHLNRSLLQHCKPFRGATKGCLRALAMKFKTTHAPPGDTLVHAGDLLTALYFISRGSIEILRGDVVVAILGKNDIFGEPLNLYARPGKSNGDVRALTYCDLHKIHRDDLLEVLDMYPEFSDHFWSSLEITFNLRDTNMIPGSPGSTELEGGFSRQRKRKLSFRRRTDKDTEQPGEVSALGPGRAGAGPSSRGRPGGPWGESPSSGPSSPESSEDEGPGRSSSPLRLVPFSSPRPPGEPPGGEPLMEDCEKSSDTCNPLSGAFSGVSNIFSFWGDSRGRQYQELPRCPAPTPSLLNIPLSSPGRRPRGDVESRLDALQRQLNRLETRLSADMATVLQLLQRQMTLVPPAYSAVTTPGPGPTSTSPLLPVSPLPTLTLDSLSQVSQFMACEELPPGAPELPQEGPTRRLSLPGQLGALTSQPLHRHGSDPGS
KCNK3 block – human KCNK3 channel inhibition, primary screen; CHO-KCNK3 thallium flux, FluxOR fluorescence; hits give low values; B-score at 10 µM; actives 0.84% (n = 340,000); AID 602410;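 active means B-score under library mean minus 4 SD, starting fluorescence ratio at most library mean plus 5 SD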;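 further: more negative B-score means stronger inhibition of thallium flux through KCNK3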
KCNQ1 block – human KCNQ1 channel inhibition. CHO-K1 KCNQ1, FluxOR thallium flux fluorescence; hits give high values. B-score at 10 µM. actives 1.3% (n = 310,000). AID 2642;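 active means compounds whose thallium flux B-score, printed positive for inhibition, exceeds three library SD while starting fluorescence stays within three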;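 further: channel opened by potassium depolarization with thallium stimulus after 20 min compound exposure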
KCNK9 block – human KCNK9 channel inhibition | Q9NPC2 | HEK293 KCNK9, FluxOR thallium flux fluorescence; hits give low values | B-score at 10 µM | actives 1.2% (n = 310,000) | AID 488922;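 active means ratio B-score over 3 SD below the library mean, with starting fluorescence within 5 SD of its mean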;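 further: negative B-score means less thallium flux so channel inhibition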
KCNQ1 act – potentiators or activators of human KCNQ1 potassium channel. actives 0.35% (n = 310,000). B-score at 10 µM. AID 2648. CHO-K1 KCNQ1, thallium flux FluxOR fluorescence; hits give high values;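 active means fluorescence ratio B-score, a plate-corrected score, at least three library SD, with initial intensity B-score within 5 SD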
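System: CHO-K1 cells stably expressing KCNQ1 / Medium: assay buffer for compound exposure, DMSO matched across wells / Reagent: thallium- and potassium-containing depolarizing buffer / Compound: one concentration, matched DMSO / Incubation: 20 min compound pretreatment at room temperature / Measured by: kinetic FluxOR fluorescence, 10 s baseline plus 110 s post-stimulus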
Kir21 inh – inhibitors of mouse Kir2.1 inward-rectifier potassium channel. HEK293-Kir2.1, FluxOR thallium flux fluorescence; hits give low values. AID 1672. P35561. B-score at 10 µM. actives 0.85% (n = 310,000);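 active means fluorescence ratio B-score at or below minus 3 SD of library scores, with starting-brightness B-score within 2 SD, cut at about -4.2 in these data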;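 further: channel flux triggered by added potassium and thallium sulfate stimulus; B-score of peak minus minimum fluorescence over baseline after thallium stimulus; more negative B-score means stronger Kir2.1 block with less thallium influx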
* hit, by the source's call.

How did O=C(NC(=S)Nc1ccccc1N1CCCCC1)c1ccco1 do in these assays?
hERG rescue: 14*; KCNK3 block: inactive; KCNQ1 block: inactive; KCNK9 block: inactive; KCNQ1 act: inactive; Kir21 inh: 0.68

How did O=C1c2cccc3c([N+](=O)[O-])ccc(c23)C(=O)N1c1ccccn1 do in these assays?
hERG rescue: -14; KCNK3 block: inactive; KCNQ1 block: inactive; KCNK9 block: -6.6*; KCNQ1 act: inactive; Kir21 inh: -2.5

How did Cc1noc(C)c1COc1cccc(C(=O)Nc2ccc(Br)cc2F)c1 do in these assays?
KCNK3 block: -9.2*

How did CSc1nnc2n(C)c3c(c(=O)n12)C1(CCCC1)Cc1ccccc1-3 do in these assays?
hERG rescue: -20; KCNK3 block: inactive; KCNQ1 block: inactive; KCNK9 block: -7.2*; KCNQ1 act: inactive; Kir21 inh: -1.5

Results for N#CC1=C(N)OC2=C(CCc3ccccc32)C1c1ccccc1Cl (centres undefined) ?
hERG rescue: -3; KCNK3 block: inactive; KCNQ1 block: inactive; KCNK9 block: -7.6*; KCNQ1 act: inactive; Kir21 inh: 1.8

Results for Cc1csc(NC(=O)C2C3C=CC(C3)C2C(=O)O)n1 (centres undefined) ?
hERG rescue: 5.4*; KCNK3 block: inactive; KCNQ1 block: inactive; KCNK9 block: inactive; KCNQ1 act: inactive; Kir21 inh: -2.8

Results for COc1cc2c(cc1OC)CN(C(=O)CNC(=O)c1ccc(OC(F)F)cc1)CC2 ?
hERG rescue: -9; KCNK3 block: inactive; KCNQ1 block: inactive; KCNK9 block: inactive; KCNQ1 act: inactive; Kir21 inh: 1.8

Results for CCOc1ccccc1-n1c(SCC(=O)Nc2ccccc2C(=O)O)nc2ccccc2c1=O ?
hERG rescue: -4; KCNK3 block: inactive; KCNQ1 block: inactive; KCNK9 block: inactive; KCNQ1 act: inactive; Kir21 inh: 0.8

Results for Cc1nc2c(C(=O)N3CCN(c4ccccn4)CC3)cnn2c(C)c1Cc1cccc(Cl)c1 ?
hERG rescue: -18; KCNK3 block: inactive; KCNQ1 block: inactive; KCNK9 block: inactive; KCNQ1 act: 7*; Kir21 inh: -1.6

Results for COc1ccc(S(=O)(=O)NCC(c2cccs2)N2CCc3ccccc3C2)cc1 (centres undefined) ?
hERG rescue: -11; KCNK3 block: inactive; KCNQ1 block: inactive; KCNK9 block: inactive; KCNQ1 act: inactive; Kir21 inh: -1.4

What do the screens show for `O=C(O)CC(Cc1ccccc1)C(=O)NCC12CC3CC(CC(C3)C1)C2` (centres undefined)?
hERG rescue: -7; KCNK3 block: inactive; KCNQ1 block: inactive; KCNK9 block: inactive; KCNQ1 act: inactive; Kir21 inh: 0.07

How did Cc1oc(C)c2c(=O)ccc3c(c12)OC(N)=C(C#N)C3c1ccc(F)cc1 (centres undefined) do in these assays?
hERG rescue: -6; KCNK3 block: inactive; KCNQ1 block: 8*; KCNK9 block: inactive; KCNQ1 act: inactive; Kir21 inh: -0.01

What do the screens show for `C[C@H]1CCC[C@@]2(O[C@H](CCO)C[C@H](O)[C@H]2O)O1`?
hERG rescue: -9; KCNK3 block: inactive; KCNQ1 block: inactive; KCNK9 block: inactive; KCNQ1 act: inactive; Kir21 inh: 0.01

Results for N#CC1=C(N)C(C#N)(C#N)C(c2ccc[nH]2)C2CCCC=C12 (centres undefined) ?
hERG rescue: 2; KCNK3 block: inactive; KCNQ1 block: inactive; KCNK9 block: inactive; KCNQ1 act: inactive; Kir21 inh: -4.9*

Results for COc1ccc(CN(C)C(=O)CCC(=O)N2CCN(S(=O)(=O)c3ccc(Cl)cc3)CC2)c(OC)c1 ?
KCNK3 block: inactive

What do the screens show for `Cc1cc(C)n(C(=O)/C(C#N)=N\Nc2ccccc2[N+](=O)[O-])n1`?
hERG rescue: -21; KCNK3 block: inactive; KCNQ1 block: inactive; KCNK9 block: inactive; KCNQ1 act: inactive; Kir21 inh: 2.1

How did S=c1nc[nH]c2c1sc1nc(N3CCOCC3)c3c(c12)CCCC3 do in these assays?
hERG rescue: 97*; KCNK3 block: inactive; KCNQ1 block: inactive; KCNK9 block: inactive; KCNQ1 act: 95*; Kir21 inh: -0.28

What do the screens show for `O=[N+]([O-])/C(C(Cl)=C(Cl)Cl)=C(\Sc1ccccc1)N1CCCCC1`?
hERG rescue: -14; KCNK3 block: inactive; KCNQ1 block: inactive; KCNK9 block: inactive; KCNQ1 act: inactive; Kir21 inh: 1.4

What do the screens show for `CCCCCCCCn1ccc(=N)cc1`?
hERG rescue: -15; KCNK3 block: inactive; KCNQ1 block: inactive; KCNK9 block: inactive; KCNQ1 act: inactive; Kir21 inh: -0.52

Results for C[C@@H]1C(=O)N(c2ccccc2)[C@@H]1c1ccncc1 ?
KCNK3 block: inactive

How did OCCN1CCN(CC#CCC(c2ccccc2)c2ccccc2)CC1 do in these assays?
hERG rescue: -4; KCNK3 block: inactive; KCNQ1 block: inactive; KCNK9 block: inactive; KCNQ1 act: inactive; Kir21 inh: -5.7*

Results for COc1ccc(OCc2cc(C(=O)N(C)CC3CCCCO3)no2)c(Cl)c1 (centres undefined) ?
hERG rescue: -8; KCNK3 block: inactive; KCNQ1 block: inactive; KCNK9 block: inactive; KCNQ1 act: inactive; Kir21 inh: -2.6

Results for CSc1ncc(S(=O)(=O)c2ccccc2)c(=O)[nH]1 ?
hERG rescue: -7; KCNK3 block: inactive; KCNQ1 block: inactive; KCNK9 block: inactive; KCNQ1 act: inactive; Kir21 inh: 0.38

What do the screens show for `O=C(NN1C(=O)C2C(c3ccccc3)C=CC(c3ccccc3)C2C1=O)c1ccccc1` (centres undefined)?
hERG rescue: 8.6*; KCNK3 block: inactive; KCNQ1 block: inactive; KCNK9 block: -7.8*; KCNQ1 act: inactive; Kir21 inh: 0.17

How did COC(=O)c1ccccc1NC(=O)Cn1cnc2c(cnn2-c2ccccc2)c1=O do in these assays?
hERG rescue: 4.8*; KCNK3 block: inactive; KCNQ1 block: inactive; KCNK9 block: inactive; KCNQ1 act: inactive; Kir21 inh: -0.3

Results for CCCCN1C2=C(C(=O)CCC2)C(c2ccc(Cl)c(Cl)c2)C2=C1c1ccccc1C2=O (centres undefined) ?
hERG rescue: -9; KCNK3 block: -9.9*; KCNQ1 block: inactive; KCNK9 block: inactive; KCNQ1 act: inactive; Kir21 inh: -1.1

How did Cc1ccc2ccc[n+](Cc3ccccc3)c2c1 do in these assays?
hERG rescue: -6; KCNK3 block: inactive; KCNQ1 block: inactive; KCNK9 block: inactive; KCNQ1 act: inactive; Kir21 inh: -0.62

What do the screens show for `COc1ccc(C2CC(c3cccs3)=NN2C(=O)CSc2nc3c(cnn3-c3ccccc3)c(=O)[nH]2)cc1` (centres undefined)?
hERG rescue: -16; KCNK3 block: inactive; KCNQ1 block: 6*; KCNK9 block: inactive; KCNQ1 act: inactive; Kir21 inh: 0.61

Source: PubChem BioAssay
